Results reported in ChEMBL document CHEMBL4373711, “Development of 3,5-Dinitrophenyl-Containing 1,2,4-Triazoles and Their Trifluoromethyl Analogues as Highly Efficient Antitubercular Agents Inhibiting Decaprenylphosphoryl-β-d-ribofuranose 2'-Oxidase” (J Med Chem, 2019).
Values after ≈ are worked out from the molar mass of the structure shown. Active and inactive are the calls of the source. The rule behind the calls is not given here.

Experiments:
[1] = test system: Mycobacterium tuberculosis; assay: Antimycobacterial activity against XDR Mycobacterium tuberculosis Praha 131 after 14 days; assay type: functional; conditions: Praha 131, 336 h
Outline: (§1)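 M. tuberculosis strains (H37Rv and clinical MDR/XDR isolates) tested by microdilution in Šula's semisynthetic medium. Compounds were dissolved in DMSO and tested at 32 to 0.03 µM in twofold steps. Inoculum was a 1.0 McFarland suspension diluted 10-3. Plates were incubated at 37 °C and read at 14 and 21 days.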

Mycobacterium kansasii [2] = assay: Antimycobacterial activity against Mycobacterium kansasii 6509/96 after 21 days; assay type: functional; conditions: 6509/96, 504 h
Outline: (§2)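 Microdilution in Šula's semisynthetic medium; compounds in DMSO at 32–0.03 µM. Inoculum from 1.0 McFarland suspension diluted 10-4. […] Isoniazid and rifampicin as reference drugs.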

Mycobacterium kansasii [3] = assay: Antimycobacterial activity against Mycobacterium kansasii CNCTC My 235/80 after 21 days; assay type: functional; conditions: CNCTC My 235/80, 504 h; outline: as §2
Mycobacterium avium [4] = assay: Antimycobacterial activity against Mycobacterium avium CNCTC My 330/88 after 14 days; assay type: functional; conditions: CNCTC My 330/88, 336 h
Outline: (§3)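 M. avium was tested by microdilution in Šula's semisynthetic medium, with compounds dissolved in DMSO and serially diluted from 1000 down to 1. Inoculum was a 1.0 McFarland suspension diluted 10-5. Plates were incubated at 37 °C and read at 14 and 21 days. […] Isoniazid and rifampicin served as standards.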

[5] = test system: Mycobacterium tuberculosis; assay: Antimycobacterial activity against Mycobacterium tuberculosis H37Rv CNCTC My 331/88 after 14 days; assay type: functional; conditions: H37Rv CNCTC My 331/88, 336 h; outline: as §1
Mycobacterium kansasii [6] = assay: Antimycobacterial activity against Mycobacterium kansasii 6509/96 after 7 days; assay type: functional; conditions: 6509/96, 168 h; outline: as §2
Mycobacterium kansasii [7] = assay: Antimycobacterial activity against Mycobacterium kansasii CNCTC My 235/80 after 14 days; assay type: functional; conditions: CNCTC My 235/80, 336 h; outline: as §2
Mycobacterium avium [8] = assay: Antimycobacterial activity against Mycobacterium avium CNCTC My 330/88 after 21 days; assay type: functional; conditions: CNCTC My 330/88, 504 h; outline: as §3
Mycobacterium kansasii [9] = assay: Antimycobacterial activity against Mycobacterium kansasii CNCTC My 235/80 after 7 days; assay type: functional; conditions: CNCTC My 235/80, 168 h; outline: as §2
[10] = test system: Mycobacterium tuberculosis; assay: Antimycobacterial activity against Mycobacterium tuberculosis H37Rv CNCTC My 331/88 after 21 days; assay type: functional; conditions: H37Rv CNCTC My 331/88, 504 h; outline: as §1
Mycobacterium kansasii [11] = assay: Antimycobacterial activity against Mycobacterium kansasii 6509/96 after 14 days; assay type: functional; conditions: 6509/96, 336 h; outline: as §2
[12] = test system: Trichophyton interdigitale; assay: Antifungal activity against Trichophyton interdigitale ATCC 9533 CCM 8377 at highest concentration measured after 72 to 120 hrs by alamar blue dye based broth microdilution assay; assay type: functional
Lichtheimia corymbifera = assay: Antifungal activity against Lichtheimia corymbifera CCM 8077 at highest concentration measured after 24 to 48 hrs by alamar blue dye based broth microdilution assay; assay type: functional, organism-based
Staphylococcus aureus [13] = assay: Antibacterial activity against methicillin-resistant Staphylococcus aureus subsp. aureus ATCC 43300 CCM 4750 at highest concentration measured after 24 to 48 hrs by alamar blue dye based broth microdilution assay; assay type: functional, organism-based
Aspergillus fumigatus = assay: Antifungal activity against Aspergillus fumigatus ATCC 204305 at highest concentration measured after 24 to 48 hrs by alamar blue dye based broth microdilution assay; assay type: functional, organism-based
Escherichia coli = assay: Antibacterial activity against Escherichia coli ATCC 25922 CCM 3954 at highest concentration measured after 24 to 48 hrs by alamar blue dye based broth microdilution assay; assay type: functional, organism-based
HepG2 = assay: Cytotoxicity against human HepG2 cells assessed as reduction in cell viability after 48 hrs by CellTiter 96 aqueous one solution assay; assay type: cell-based; conditions: HepG2, 48 h
A-431 = assay: Cytotoxicity against human A431 cells assessed as reduction in cell viability after 48 hrs by CellTiter 96 aqueous one solution assay; assay type: cell-based; conditions: A-431, 48 h
[14] = Cytotoxicity against human A431 cells assessed as cell viability at 30 uM after 48 hrs by CellTiter 96 aqueous one solution assay relative to control; assay type: cell-based, A-431; conditions: read-out: Activity
Outline: (§4)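 HepG2 (DMEM, 10% FBS, 1 mM pyruvate) or A431 (DMEM, 10% FBS) seeded 10,000 cells/well, 24 h at 37 °C, 5% CO2, then 30 µM compound for 48 h. MTS reagent 60 min, absorbance 490 nm, background subtracted; 0.1% DMSO vehicle = 100%, 10% SDS = 0% viability.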

[15] = test system: Staphylococcus epidermidis; assay: Antibacterial activity against Staphylococcus epidermidis at highest concentration measured after 24 to 48 hrs by alamar blue dye based broth microdilution assay; assay type: functional, organism-based
[16] = Cytotoxicity against human HepG2 cells assessed as cell viability at 30 uM after 48 hrs by CellTiter 96 aqueous one solution assay relative to control; assay type: cell-based; conditions: read-out: Activity; outline: as §4
Serratia marcescens = assay: Antibacterial activity against Serratia marcescens at highest concentration measured after 24 to 48 hrs by alamar blue dye based broth microdilution assay; assay type: functional, organism-based
Enterococcus faecalis = assay: Antibacterial activity against Enterococcus faecalis ATCC 29212 CCM 4224 at highest concentration measured after 24 to 48 hrs by alamar blue dye based broth microdilution assay; assay type: functional, organism-based
Staphylococcus aureus [17] = assay: Antibacterial activity against Staphylococcus aureus subsp. aureus ATCC 29213 CCM 4223 at highest concentration measured after 24 to 48 hrs by alamar blue dye based broth microdilution assay; assay type: functional, organism-based
Aspergillus flavus = assay: Antifungal activity against Aspergillus flavus CCM 8363 at highest concentration measured after 24 to 48 hrs by alamar blue dye based broth microdilution assay; assay type: functional, organism-based
Candida tropicalis = assay: Antifungal activity against Candida tropicalis ATCC 750 CCM 8264 at highest concentration measured after 24 to 48 hrs by alamar blue dye based broth microdilution assay; assay type: functional, organism-based
Candida albicans = assay: Antifungal activity against Candida albicans ATCC 24433 CCM 8320 at highest concentration measured after 24 to 48 hrs by alamar blue dye based broth microdilution assay; assay type: functional, organism-based
Pseudomonas aeruginosa = assay: Antibacterial activity against Pseudomonas aeruginosa ATCC 27853 CCM 3955 at highest concentration measured after 24 to 48 hrs by alamar blue dye based broth microdilution assay; assay type: functional, organism-based
Candida parapsilosis = assay: Antifungal activity against Candida parapsilosis ATCC 22019 CCM 8260 at highest concentration measured after 24 to 48 hrs by alamar blue dye based broth microdilution assay; assay type: functional, organism-based
Pichia kudriavzevii = assay: Antifungal activity against Candida krusei ATCC 6258 CCM8271 at highest concentration measured after 24 to 48 hrs by alamar blue dye based broth microdilution assay; assay type: functional, organism-based
Klebsiella pneumoniae = assay: Antibacterial activity against Klebsiella pneumoniae at highest concentration measured after 24 to 48 hrs by alamar blue dye based broth microdilution assay; assay type: functional, organism-based

| SMILES | MIC99 [1] [µM] | MIC99 (Mycobacterium kansasii [2]) [µM] | MIC99 (Mycobacterium kansasii [3]) [µM] | MIC99 (Mycobacterium avium [4]) [µM] | MIC99 [5] [µM] | MIC99 (Mycobacterium kansasii [6]) [µM] | MIC99 (Mycobacterium kansasii [7]) [µM] | MIC99 (Mycobacterium avium [8]) [µM] | MIC99 (Mycobacterium kansasii [9]) [µM] | MIC99 [10] [µM] | MIC99 (Mycobacterium kansasii [11]) [µM] | Activity [12] | Activity (Lichtheimia corymbifera) | Activity (Staphylococcus aureus [13]) | Activity (Aspergillus fumigatus) | Activity (Escherichia coli) | IC50 (HepG2) [µM] | IC50 (A-431) [µM] | viability at 48 h, 30 µM [14] [%] | Activity [15] | also measured |
| --- | --- | --- | --- | --- | --- | --- | --- | --- | --- | --- | --- | --- | --- | --- | --- | --- | --- | --- | --- | --- | --- |
| CN[C@@H]1[C@H](O[C@H]2[C@H](O[C@H]3[C@H](O)[C@@H](O)[C@H](N=C(N)N)[C@@H](O)[C@@H]3N=C(N)N)O[C@@H](C)[C@]2(O)C=O)O[C@@H](CO)[C@H](O)[C@H]1O [STREPTOMYCIN] | > 32 | – | – | – | – | – | – | – | – | – | – | – | – | – | – | – | – | – | – | – | – |
| CO[C@H]1/C=C/O[C@@]2(C)Oc3c(C)c(O)c4c(O)c(c(/C=N/N5CCN(C)CC5)c(O)c4c3C2=O)NC(=O)/C(C)=C\C=C\[C@H](C)[C@H](O)[C@@H](C)[C@@H](O)[C@@H](C)[C@H](OC(C)=O)[C@@H]1C [RIFAMPIN] | > 8 | 0.25 (≈ 0.206 µg/mL) | 0.25 (≈ 0.206 µg/mL) | 32 (≈ 26.3 µg/mL) | 0.25 (≈ 0.206 µg/mL) | 0.125 (≈ 0.103 µg/mL) | 0.25 (≈ 0.206 µg/mL) | 62 (≈ 51 µg/mL) | 0.125 (≈ 0.103 µg/mL) | 0.25 (≈ 0.206 µg/mL) | 0.25 (≈ 0.206 µg/mL) | – | – | – | – | – | – | – | – | – | – |
| NCC[C@H](O)C(=O)N[C@@H]1C[C@H](N)[C@@H](O[C@H]2O[C@H](CN)[C@@H](O)[C@H](O)[C@H]2O)[C@H](O)[C@H]1O[C@H]1O[C@H](CO)[C@@H](O)[C@H](N)[C@H]1O [AMIKACIN] | > 32 | – | – | – | – | – | – | – | – | – | – | – | – | – | – | – | – | – | – | – | – |
| Cn1c(SCc2ccc(Br)cc2)nnc1-c1cc([N+](=O)[O-])cc([N+](=O)[O-])c1 | – | 1 (≈ 0.45 µg/mL) | 1 (≈ 0.45 µg/mL) | 8 (≈ 3.6 µg/mL) | 0.25 (≈ 0.113 µg/mL) | 0.25 (≈ 0.113 µg/mL) | 0.5 (≈ 0.225 µg/mL) | 8 (≈ 3.6 µg/mL) | 0.5 (≈ 0.225 µg/mL) | 0.5 (≈ 0.225 µg/mL) | 0.5 (≈ 0.225 µg/mL) | inactive | inactive | inactive | inactive | inactive | > 30 | > 30 | 137 | inactive | viability at 48 h, 30 µM [16]: 152%; Activity (Serratia marcescens): inactive; Activity (Enterococcus faecalis): inactive; Activity (Staphylococcus aureus [17]): inactive; Activity (Aspergillus flavus): inactive; Activity (Candida tropicalis): inactive; Activity (Candida albicans): inactive; Activity (Pseudomonas aeruginosa): inactive; Activity (Candida parapsilosis): inactive; Activity (Pichia kudriavzevii): inactive; Activity (Klebsiella pneumoniae): inactive |
| O=[N+]([O-])c1cc(-c2nnc(SCc3ccc(Cl)cc3)n2Cc2ccccc2)cc(C(F)(F)F)c1 | – | 0.5 (≈ 0.252 µg/mL) | 0.5 (≈ 0.252 µg/mL) | 250 (≈ 126 µg/mL) | 0.5 (≈ 0.252 µg/mL) | 0.5 (≈ 0.252 µg/mL) | 0.5 (≈ 0.252 µg/mL) | 250 (≈ 126 µg/mL) | 0.5 (≈ 0.252 µg/mL) | 0.5 (≈ 0.252 µg/mL) | 0.5 (≈ 0.252 µg/mL) | inactive | inactive | inactive | inactive | inactive | > 30 | > 30 | 121 | inactive | viability at 48 h, 30 µM [16]: 68%; Activity (Serratia marcescens): inactive; Activity (Enterococcus faecalis): inactive; Activity (Staphylococcus aureus [17]): inactive; Activity (Aspergillus flavus): inactive; Activity (Candida tropicalis): inactive; Activity (Candida albicans): inactive; Activity (Pseudomonas aeruginosa): inactive; Activity (Candida parapsilosis): inactive; Activity (Pichia kudriavzevii): inactive; Activity (Klebsiella pneumoniae): inactive |
